Assay results as given in ChEMBL document CHEMBL4706553, “Discovery of potent small molecule PROTACs targeting mutant EGFR” (Eur J Med Chem, 2020).
The source made the active and inactive calls.

Assays:
HepG2 = assay: Antiproliferative activity against human HepG2 cells expressing VEGFR2 assessed as cell growth inhibition measured after 72 hrs by MTT assay; type: functional, cell-based; settings: HepG2, 72 h
How it was run: (§1)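 Cells were seeded at 3000–8000/well and allowed 24 h, then exposed to serial compound concentrations for 72 h. MTT (5 mg/mL stock in PBS) was added for 4 h, supernatant removed and DMSO added. IC50, defined as 50% growth inhibition, was derived by nonlinear regression (log inhibitor vs response).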

NCI-H1975 = assay: Antiproliferative activity against human H1975 cells expressing EGFR L858R/T790M mutant assessed as cell growth inhibition measured after 72 hrs by MTT assay; type: functional, cell-based; settings: NCI-H1975, 72 h
How it was run: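 MTT assay on H1975 cells grown in RPMI-1640 with 10% heat-inactivated FBS and 1% penicillin-streptomycin at 37 °C and 5% CO₂. Cells were seeded at 3000–8000 per well and left 24 h, then exposed to a concentration series for 72 h. MTT (5 mg/mL stock in PBS) was added for 4 h, supernatant removed and formazan dissolved in DMSO. IC50 was fitted by nonlinear regression (log inhibitor vs response).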

HCC827 = assay: Antiproliferative activity against human HCC827 cells expressing EGFR del19 mutant assessed as cell growth inhibition measured after 72 hrs by MTT assay; type: functional, cell-based; settings: HCC827, 72 h
How it was run: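 HCC827 cells were kept in RPMI-1640 with 10% heat-inactivated FBS, 1% sodium pyruvate, 1% glutamine and 1% penicillin-streptomycin at 37 °C and 5% CO₂, seeded at 3000–8000/well and rested 24 h. Compounds were applied as a concentration series for 72 h. MTT (5 mg/mL stock in PBS) was given for 4 h, then medium was removed and DMSO added. IC50 came from nonlinear regression (log inhibitor vs response).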

[1] = tested on: von Hippel-Lindau disease tumor suppressor/Epidermal growth factor receptor (Homo sapiens), P00533+P40337 [UNDEFINED MUTATION]; assay: Protac activity at VHL/EGFR del19 mutant in human HCC827 cells assessed as induction of EGFR degradation at 33 to 333 nM measured after 24 hrs by Western blot analysis; type: cell-based; settings: dose 33-333 nM
How it was run: (§2)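 HCC827 cells seeded at 0.5–1 × 10⁶ per well, grown 24 h, then treated at the stated concentrations for 24 h. EGFR^del19 level by Western blot with anti-EGFR antibody and β-actin loading control.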

A-431 = assay: Antiproliferative activity against human A431 cells expressing wild type EGFR assessed as cell growth inhibition measured after 72 hrs by MTT assay; type: functional, cell-based; settings: A-431, 72 h; how it was run: as §1
[2] = tested on: Protein cereblon/Epidermal growth factor receptor (Homo sapiens), P00533+Q96SW2 [UNDEFINED MUTATION]; assay: Protac activity at CRBN/EGFR del19 mutant in human HCC827 cells assessed as induction of EGFR degradation at 333 nM measured after 24 hrs by Western blot analysis; type: cell-based; how it was run: as §2
[3] = tested on: Protein cereblon/Epidermal growth factor receptor (Homo sapiens), P00533+Q96SW2 [UNDEFINED MUTATION]; assay: Protac activity at CRBN/EGFR del19 mutant in human HCC827 cells assessed as induction of EGFR degradation at 33 nM measured after 24 hrs by Western blot analysis; type: cell-based; how it was run: as §2

von Hippel-Lindau disease tumor suppressor/Epidermal growth factor receptor (Homo sapiens), P00533+P40337 [UNDEFINED MUTATION], sequence (P00533 whole entry, looked up, stated change not applied): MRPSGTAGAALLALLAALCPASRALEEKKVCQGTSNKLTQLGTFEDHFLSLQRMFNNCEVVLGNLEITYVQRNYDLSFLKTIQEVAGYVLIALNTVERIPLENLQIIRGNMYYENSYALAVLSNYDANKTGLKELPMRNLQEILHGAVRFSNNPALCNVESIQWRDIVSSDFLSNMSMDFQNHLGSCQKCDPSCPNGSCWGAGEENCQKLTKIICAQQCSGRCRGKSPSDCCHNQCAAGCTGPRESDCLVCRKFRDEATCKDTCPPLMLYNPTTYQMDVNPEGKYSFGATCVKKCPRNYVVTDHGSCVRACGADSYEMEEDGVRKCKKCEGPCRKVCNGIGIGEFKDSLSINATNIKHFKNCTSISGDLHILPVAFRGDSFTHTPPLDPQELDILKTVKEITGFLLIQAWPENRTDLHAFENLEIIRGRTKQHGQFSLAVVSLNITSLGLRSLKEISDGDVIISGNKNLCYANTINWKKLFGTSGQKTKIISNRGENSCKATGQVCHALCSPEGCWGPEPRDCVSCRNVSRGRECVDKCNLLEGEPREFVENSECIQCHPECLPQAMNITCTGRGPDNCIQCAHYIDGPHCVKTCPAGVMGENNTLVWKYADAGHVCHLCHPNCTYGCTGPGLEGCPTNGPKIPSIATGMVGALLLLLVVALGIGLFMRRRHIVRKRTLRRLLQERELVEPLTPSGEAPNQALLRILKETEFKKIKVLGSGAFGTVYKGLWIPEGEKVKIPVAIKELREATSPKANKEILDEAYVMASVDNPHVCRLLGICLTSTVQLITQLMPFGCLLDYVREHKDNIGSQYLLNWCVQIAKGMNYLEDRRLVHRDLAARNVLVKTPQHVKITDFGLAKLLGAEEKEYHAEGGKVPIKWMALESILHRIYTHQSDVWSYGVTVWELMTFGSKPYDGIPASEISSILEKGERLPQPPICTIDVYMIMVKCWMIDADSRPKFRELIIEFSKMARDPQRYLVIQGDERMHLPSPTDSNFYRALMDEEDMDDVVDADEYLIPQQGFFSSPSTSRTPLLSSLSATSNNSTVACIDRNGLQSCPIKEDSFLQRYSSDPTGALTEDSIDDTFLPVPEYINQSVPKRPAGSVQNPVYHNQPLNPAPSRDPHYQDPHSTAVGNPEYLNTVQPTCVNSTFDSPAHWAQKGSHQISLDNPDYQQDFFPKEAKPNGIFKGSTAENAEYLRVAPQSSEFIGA
von Hippel-Lindau disease tumor suppressor/Epidermal growth factor receptor (Homo sapiens), P00533+P40337 [UNDEFINED MUTATION], sequence (P40337 whole entry, looked up, stated change not applied): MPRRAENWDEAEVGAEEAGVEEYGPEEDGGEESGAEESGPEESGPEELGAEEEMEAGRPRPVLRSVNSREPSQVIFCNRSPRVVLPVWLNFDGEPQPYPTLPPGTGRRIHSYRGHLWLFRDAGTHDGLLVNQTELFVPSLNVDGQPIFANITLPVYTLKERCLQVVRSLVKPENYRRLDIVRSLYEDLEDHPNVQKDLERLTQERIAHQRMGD
Protein cereblon/Epidermal growth factor receptor (Homo sapiens), P00533+Q96SW2 [UNDEFINED MUTATION], sequence (P00533 whole entry, looked up, stated change not applied): as the sequence (P00533 whole entry, looked up, stated change not applied) above
Protein cereblon/Epidermal growth factor receptor (Homo sapiens), P00533+Q96SW2 [UNDEFINED MUTATION], sequence (Q96SW2 whole entry, looked up, stated change not applied): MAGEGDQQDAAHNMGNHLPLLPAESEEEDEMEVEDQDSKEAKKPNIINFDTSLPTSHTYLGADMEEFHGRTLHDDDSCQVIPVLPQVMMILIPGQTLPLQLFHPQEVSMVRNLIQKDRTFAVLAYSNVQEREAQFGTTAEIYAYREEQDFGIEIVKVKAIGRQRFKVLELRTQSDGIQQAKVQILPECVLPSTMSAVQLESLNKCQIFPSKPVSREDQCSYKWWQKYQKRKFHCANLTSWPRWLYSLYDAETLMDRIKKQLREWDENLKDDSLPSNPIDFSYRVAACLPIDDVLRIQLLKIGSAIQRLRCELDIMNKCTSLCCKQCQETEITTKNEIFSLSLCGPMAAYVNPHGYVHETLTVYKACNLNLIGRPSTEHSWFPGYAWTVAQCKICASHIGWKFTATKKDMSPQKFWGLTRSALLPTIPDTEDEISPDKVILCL

| Structure (SMILES) | IC50 (HepG2) | IC50 (NCI-H1975) | IC50 (HCC827) | Activity [1] | IC50 (A-431) | Activity [2] | Activity [3] |
| --- | --- | --- | --- | --- | --- | --- | --- |
| Cc1ncsc1-c1ccc(CNC(=O)[C@@H]2C[C@@H](O)CN2C(=O)[C@@H](NCCOCCOCCN2CCN(c3ccc(Nc4ncc5nc(Nc6ccccc6)n(C6CCCC6)c5n4)cc3)CC2)C(C)(C)C)cc1 | > 5000 nM | 1100 nM | 53.5 nM | inactive |  |  |  |
| CN1CCN(c2ccc(Nc3ncc4nc(Nc5ccccc5)n(C5CCCC5)c4n3)cc2)CC1 | > 5000 nM | 430 nM | 0.82 nM |  | 163 nM |  |  |
| C=CC(=O)Nc1cc(Nc2nccc(-c3cn(C)c4ccccc34)n2)c(OC)cc1N(C)CCN(C)C [OSIMERTINIB] |  | […] | 0.97 nM |  | […] |  |  |
| Cc1ncsc1-c1ccc(CNC(=O)[C@@H]2C[C@@H](O)CN2C(=O)[C@@H](NCCOCCOCCOCCN2CCN(c3ccc(Nc4ncc5nc(Nc6ccccc6)n(C6CCCC6)c5n4)cc3)CC2)C(C)(C)C)cc1 | > 5000 nM | 2100 nM | 54.4 nM | inactive |  |  |  |
| CN(CCOCCOCCOCCOCCN1CCN(c2ccc(Nc3ncc4nc(Nc5ccccc5)n(C5CCCC5)c4n3)cc2)CC1)CC(=O)Nc1cccc2c1CN(C1CCC(=O)NC1=O)C2=O (stereo not given) | > 5000 nM | 3340 nM | 2.83 nM |  | 2720 nM | inactive | Active |
| Cc1ncsc1-c1ccc(CNC(=O)[C@@H]2C[C@@H](O)CN2C(=O)[C@@H](NCCOCCOCCOCCOCCN2CCN(c3ccc(Nc4ncc5nc(Nc6ccccc6)n(C6CCCC6)c5n4)cc3)CC2)C(C)(C)C)cc1 | > 5000 nM | 2890 nM | 62 nM | inactive |  |  |  |
